Measured values as given in ChEMBL document CHEMBL1140721, “Development of potent purine-derived nitrile inhibitors of the trypanosomal protease TbcatB” (J Med Chem, 2008).

What was measured:
[1] = target: T1, Cathepsin B-like cysteine protease (Trypanosoma brucei, UniProt Q6R7Z5); experiment: Inhibition of Trypanosoma brucei cathepsin B-like cysteine protease
T1 sequence (Q6R7Z5 whole entry): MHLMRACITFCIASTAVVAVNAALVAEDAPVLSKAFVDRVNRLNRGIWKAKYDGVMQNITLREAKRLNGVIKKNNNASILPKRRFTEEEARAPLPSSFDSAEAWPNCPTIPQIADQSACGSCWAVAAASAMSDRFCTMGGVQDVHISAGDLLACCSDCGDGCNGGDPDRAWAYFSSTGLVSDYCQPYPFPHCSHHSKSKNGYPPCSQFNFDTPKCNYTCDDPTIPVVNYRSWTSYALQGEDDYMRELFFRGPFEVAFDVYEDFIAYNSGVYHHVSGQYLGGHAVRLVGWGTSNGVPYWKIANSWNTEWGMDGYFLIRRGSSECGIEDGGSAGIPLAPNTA
Outline: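 Recombinant TbcatB zymogen expressed in Pichia pastoris, purified by HIC and anion exchange, titrated with CA074; 35 nM final. Inhibitor preincubated 20 min at room temperature, then Z-Phe-Arg-AMC (10 µM final). Initial rate from fluorescence (ex 350/em 460 nm) over 10 min. Triplicate. Sigmoidal IC50 fit.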

[2] = system: Trypanosoma brucei; experiment: Antitrypanosomal activity against Trypanosoma brucei; format: functional, organism-based
Outline: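 Culture-adapted bloodstream T. brucei grown in HMI-9 with pen/strep, 10% heat-inactivated FBS and 10% Serum Plus at 37 °C, 5% CO2, diluted to 1 × 10^4 cells/mL. Inhibitor added from DMSO, 48 h at 37 °C, then 1 h room-temperature equilibration. Cell Titer Glo luminescence read after 8 min. Quadruplicate. IC50 by curve fitting. Values shift up to 10-fold with FBS lot.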

[3] = target: Procathepsin L (Homo sapiens, UniProt P07711); experiment: Inhibition of human liver cathepsin L
Outline: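 Inhibitor preincubated 20 min at room temperature before Z-Phe-Arg-AMC (10 µM final). Initial rate from fluorescence (ex 350/em 460 nm) over 10 min. Quadruplicate. Sigmoidal IC50 fit.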

[4] = target: Cathepsin B (Homo sapiens, UniProt P07858); experiment: Inhibition of human liver cathepsin B
Outline: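 Human liver enzyme at 0.56 ng/mL final in sodium acetate pH 5.5 buffer with 4 mM DTT, 0.01% Triton X-100, 0.5 mM EDTA. 20 min room-temperature preincubation with inhibitor, then Z-Arg-Arg-AMC (10 µM final). Quadruplicate. Sigmoidal IC50 fit.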

Procathepsin L, sequence (P07711 whole entry): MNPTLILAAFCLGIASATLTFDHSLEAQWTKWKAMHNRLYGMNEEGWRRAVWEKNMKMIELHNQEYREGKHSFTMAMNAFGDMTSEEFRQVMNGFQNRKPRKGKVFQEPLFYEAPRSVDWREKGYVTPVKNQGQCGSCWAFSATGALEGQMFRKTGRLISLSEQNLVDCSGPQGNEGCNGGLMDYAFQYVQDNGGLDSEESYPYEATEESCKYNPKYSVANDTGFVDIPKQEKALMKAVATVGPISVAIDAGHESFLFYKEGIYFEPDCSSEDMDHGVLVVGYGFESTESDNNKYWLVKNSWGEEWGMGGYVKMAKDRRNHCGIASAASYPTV

| SMILES | IC50 [1] | IC50 [2] | IC50 [3] | IC50 [4] | EC50 [2] |
| --- | --- | --- | --- | --- | --- |
| COc1ccc(Cn2cnc3c(NCc4ccc(Cl)cc4)nc(C#N)nc32)cc1 | 23 µM | 0.27 µM | > 30 µM | > 30 µM |  |
| N#Cc1nc(NCc2ccc(Cl)c(Cl)c2)c2ncn(CCCO)c2n1 | 0.27 µM | 0.11 µM | 0.3 µM |  |  |
| N#Cc1nc(NCc2ccc(Cl)c(Cl)c2)c2ncn(CCCCCO)c2n1 | 0.93 µM | 0.06 µM | 0.8 µM | > 30 µM |  |
| N#Cc1nc(NCc2ccccc2)c2ncn(C3CCCC3)c2n1 | > 25 µM | 1.7 µM | 13.4 µM | > 30 µM |  |
| N#Cc1nc(NCc2ccc(Cl)cc2)c2ncn(Cc3ccccc3)c2n1 | > 25 µM | 1.5 µM | > 30 µM | > 30 µM |  |
| COc1ccc(Cn2cnc3c(NCc4ccccc4)nc(C#N)nc32)cc1 | 11 µM |  | 26.9 µM | > 30 µM | 0.4 µM |
| N#Cc1nc(NCc2ccc(Cl)cc2)c2ncn(Cc3cccc(C(F)(F)F)c3)c2n1 | > 25 µM | 0.34 µM | > 30 µM | > 30 µM |  |
| N#Cc1nc(NCCc2ccccc2)c2ncn(Cc3ccccc3)c2n1 | > 25 µM | 2.4 µM | > 30 µM | > 30 µM |  |
| N#Cc1nc(NCc2ccc(Cl)cc2)c2ncn(CCCCO)c2n1 | 4.8 µM | 0.6 µM | 4.15 µM |  |  |
| N#Cc1nc(NCc2ccc(Cl)c(Cl)c2)c2ncn(Cc3ccccc3)c2n1 | 15 µM |  | 14.9 µM | > 30 µM | 0.26 µM |
| CCC(C)CNc1nc(C#N)nc2c1ncn2C1CCCC1 (configuration not stated) | 14 µM | 1.1 µM | 2.38 µM | > 30 µM |  |
| N#Cc1nc(NCc2ccccc2)c2ncn(CCCO)c2n1 | 12 µM |  | 2.27 µM |  | 2.9 µM |
| CCCCn1cnc2c(NCc3ccc(Br)cc3)nc(C#N)nc21 | 8.4 µM | 0.54 µM | 9.62 µM | > 30 µM |  |
| N#Cc1nc(NCc2ccc(Br)cc2)c2ncn(CCCc3ccccc3)c2n1 | > 25 µM | 0.42 µM | > 30 µM | > 30 µM |  |
| Cc1ccc(CNc2nc(C#N)nc3c2ncn3CCCO)cc1 | 4.2 µM |  | 1.17 µM | 7.69 µM | 0.9 µM |
| Cc1ccc(C(=O)Nc2ccc(S(=O)(=O)O)c3cc(S(=O)(=O)O)cc(S(=O)(=O)O)c23)cc1NC(=O)c1cccc(NC(=O)Nc2cccc(C(=O)Nc3cc(C(=O)Nc4ccc(S(=O)(=O)O)c5cc(S(=O)(=O)O)cc(S(=O)(=O)O)c45)ccc3C)c2)c1 [SURAMIN] |  | 0.13 µM |  | > 30 µM |  |
| CCCn1cnc2c(NC3CCCCC3)nc(C#N)nc21 | 8.3 µM | 12 µM | 2.53 µM | 19 µM |  |
| CCCCn1cnc2c(NC(C)c3ccccc3)nc(C#N)nc21 (configuration not stated) | > 25 µM | 1.5 µM | 9.4 µM | > 30 µM |  |
| N=C(N)c1ccc(/N=N/Nc2ccc(C(=N)N)cc2)cc1 [DIMINAZENE] |  | 0.02 µM |  | > 30 µM |  |
| N#Cc1nc(NCc2ccc(Cl)cc2)c2ncn(Cc3cccnc3)c2n1 | > 25 µM | 0.5 µM | > 30 µM | > 30 µM |  |
| N#Cc1nc(NCc2ccc(Cl)c(Cl)c2)c2ncn(CCO)c2n1 | 1.4 µM | 0.6 µM | 0.3 µM | > 30 µM |  |
| CCCCn1cnc2c(NCc3ccc(OC)cc3)nc(C#N)nc21 | 6 µM |  | 2.28 µM | > 30 µM | 0.39 µM |
| N#Cc1nc(NCc2ccc(F)cc2)c2ncn(CCCCO)c2n1 | 18 µM | 0.8 µM | 6.68 µM | > 30 µM |  |
| N#Cc1nc(NCc2ccc(F)cc2)c2ncn(Cc3ccccc3)c2n1 | 3.3 µM | 0.9 µM | 13.5 µM | > 30 µM |  |
| N#Cc1nc(NCc2ccc(Cl)cc2)c2ncn(CCCO)c2n1 | 0.57 µM | 0.31 µM | 0.61 µM |  |  |
| Cc1cccc(CNc2nc(C#N)nc3c2ncn3Cc2ccccc2)c1 | 3.3 µM | 0.48 µM | 10.5 µM | > 30 µM |  |
| Cc1cccc(CNc2nc(C#N)nc3c2ncn3CC2CCCCC2)c1 | > 25 µM | 2.2 µM | > 30 µM | > 30 µM |  |
| COCOCCn1cnc2c(NCc3ccc(Cl)c(Cl)c3)nc(C#N)nc21 | 0.8 µM | 0.32 µM | 0.87 µM | > 30 µM |  |

| SMILES | IC50 [1] | IC50 [2] | IC50 [3] | IC50 [4] | EC50 [2] |
| --- | --- | --- | --- | --- | --- |
| CC(Nc1nc(C#N)nc2c1ncn2C1CCCC1)c1ccccc1 (configuration not stated) | > 25 µM | 3.4 µM | 11.8 µM | > 30 µM |  |
| CC(Nc1nc(C#N)nc2c1ncn2Cc1ccccc1)c1ccccc1 (configuration not stated) | > 25 µM | 1.3 µM | > 30 µM | > 30 µM |  |
| N#Cc1nc(NCc2ccccc2)c2ncn(Cc3ccccc3)c2n1 | 6 µM | 2 µM | 12.2 µM | > 30 µM |  |
| N#Cc1nc(NCc2ccc(Cl)c(Cl)c2)c2ncn(CC(O)CO)c2n1 (configuration not stated) | 1.2 µM | 0.45 µM | 0.42 µM | > 30 µM |  |
| N#Cc1nc(NCc2ccc(Cl)cc2)c2ncn(C3CCCC3)c2n1 | 19 µM | 1.2 µM | 13.5 µM | > 30 µM |  |
| CCCCn1cnc2c(NCc3cccc(C)c3)nc(C#N)nc21 | 11 µM | 0.27 µM | 3.91 µM | > 30 µM |  |
| CCCCCCNc1nc(C#N)nc2c1ncn2CC1CCCCC1 | > 25 µM | 3.6 µM | > 30 µM | > 30 µM |  |
| CCCCn1cnc2c(NCc3ccc(F)cc3)nc(C#N)nc21 | 7.1 µM | 0.7 µM | 6.84 µM | > 30 µM |  |
| CCCCn1cnc2c(NCc3ccccc3)nc(C#N)nc21 | 14 µM | 1.7 µM | 4.38 µM | > 30 µM |  |
| CCCCCCNc1nc(C#N)nc2c1ncn2Cc1ccccc1 | > 25 µM | 0.7 µM | > 30 µM | > 30 µM |  |
| CCCCn1cnc2c(NCc3ccc(Cl)cc3)nc(C#N)nc21 | 10 µM | 0.85 µM | 5.06 µM | > 30 µM |  |
| N#Cc1nc(NCc2ccc(Br)cc2)c2ncn(Cc3ccccc3)c2n1 | > 25 µM | 1.1 µM | 28.9 µM | > 30 µM |  |
| N#Cc1nc(NCCc2ccccc2)c2ncn(Cc3cccnc3)c2n1 | 10 µM | 4.4 µM | 17.1 µM | > 30 µM |  |
| COC(CCn1cnc2c(NCc3ccc(Cl)c(Cl)c3)nc(C#N)nc21)OC | 3.4 µM | 0.22 µM | 0.5 µM | > 30 µM |  |
| CCCCn1cnc2c(NCc3ccc(C)cc3)nc(C#N)nc21 | > 25 µM |  | 5.86 µM | > 30 µM | 0.55 µM |
| N#Cc1nc(NCc2ccccc2)c2ncn(CC3CCCCO3)c2n1 (configuration not stated) | 11 µM |  | 10.8 µM | > 30 µM | 0.24 µM |
| N#Cc1nc(NC2CCCCC2)c2ncn(Cc3ccccc3)c2n1 | 2.3 µM | 0.33 µM | 3.79 µM | 17.7 µM |  |
| CCCCn1cnc2c(NCCc3ccccc3)nc(C#N)nc21 | 16 µM | 1.5 µM | 17.1 µM | > 30 µM |  |
| CCCCCCNc1nc(C#N)nc2c1ncn2C1CCCC1 | > 25 µM | 1.5 µM | 28.4 µM | > 30 µM |  |
| COc1ccc(CNc2nc(C#N)nc3c2ncn3Cc2ccccc2)cc1 | 4.5 µM |  | 8.05 µM | > 30 µM | 1 µM |
| COc1ccc(CNc2nc(C#N)nc3c2ncn3C2CCCC2)cc1 | 7 µM | 0.8 µM | 4 µM | > 30 µM |  |
| N#Cc1nc(NCc2ccccc2)c2ncn(Cc3cccc(C(F)(F)F)c3)c2n1 | 2.8 µM | 0.26 µM | > 30 µM | > 30 µM |  |
| Cc1ccc(CNc2nc(C#N)nc3c2ncn3Cc2ccccc2)cc1 | > 25 µM |  | 12.9 µM | > 30 µM | 0.56 µM |
| CCC(C)CNc1nc(C#N)nc2c1ncn2Cc1ccccc1 (configuration not stated) | 5 µM | 3.4 µM | 5.83 µM | > 30 µM |  |
| Cc1cccc(CNc2nc(C#N)nc3c2ncn3C2CCCC2)c1 | > 25 µM | 1.1 µM | 10.5 µM | > 30 µM |  |
| COCCCn1cnc2c(NCc3ccc(Cl)c(Cl)c3)nc(C#N)nc21 | 2.5 µM | 0.15 µM | 0.78 µM | > 30 µM |  |
| CCCCn1cnc2c(NCc3ccc(Cl)c(Cl)c3)nc(C#N)nc21 | 4.1 µM | 0.18 µM | 1.82 µM | > 30 µM |  |
